Data taken from publication PMC9968262 (American Journal of Clinical Dermatology, 2022).
Where “and” joins values, the source holds several entries; their conditions need not be identical. Equal values may be shown once. Read-outs that look alike come from different tables or passages of the source. Blank lines part the entries; values can stand above or below the molecule they belong to.

Experiments:
[1] = DERMIS-1; assay type: in vivo, human; conditions: for Week 4 extrapolated AUC24, h*ng/mL / Week 8 extrapolated AUC24, h*ng/mL: predose concentration x 24, mean (SD)
Method in brief: (§1)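 Patients with chronic plaque psoriasis covering 2–20% BSA were randomized 2:1 (double-blind) to 0.3% cream or vehicle. Cream was applied once daily for 8 weeks, including to new lesions. Predose (Ctrough) plasma was sampled at Baseline, Week 4 and Week 8. Parent and N-oxide were measured by validated LC-MS/MS (LLOQ 0.100 ng/mL). AUC24 = observed predose concentration × 24.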

[2] = test system: phosphodiesterase 4 (PDE4); conditions: active metabolite; cited from earlier work
[3] = DERMIS-2; assay type: in vivo, human; conditions: for Week 4 extrapolated AUC24, h*ng/mL / Week 8 extrapolated AUC24, h*ng/mL: predose concentration x 24, mean (SD)
Method in brief: as §1

[4] = Phase I/IIa study; assay type: in vivo, human; conditions: for plasma concentration, mean (SD): Day 28; for concentration at 24 h / concentration at 28 days: human, plasma, topical
Method in brief: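 Cohort 2 was double-blind and vehicle-controlled: 0.15% or 0.5% cream once daily for 28 days. Patients had psoriasis for >6 months and ≤5% BSA involvement. Day 28 plasma was drawn before application and at 1, 2, 4, 6 and 24 h after the last dose. Parent and N-oxide were quantified by validated LC-MS/MS (LLOQ 0.100 ng/mL).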

[5] = Phase I/IIa study; assay type: in vivo, human; conditions: for skin samples with measurable (quantifiable) level: N = 27 skin samples; for Kp at 24 h / concentration at 24 h / concentration at 28 days: human, topical; for Kp at 24 h: skin (punch biopsy) / plasma; for concentration at 24 h / concentration at 28 days: skin (punch biopsy)
[6] = cited from earlier work; for peak plasma concentration (Cmax): healthy volunteers; for elimination half-life: roflumilast administered orally
[7] = Maximal usage PK study; assay type: in vivo, human; conditions: for steady state achieved by: plasma concentrations, roflumilast cream 0.3% once daily; for Tmax, h (min–max): plasma, Day 15, roflumilast cream 0.3% daily topical, mean (min–max)
Method in brief: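 Open-label, single-arm, 2-week maximal-use study: 0.3% cream at 2 mg/cm2 once each evening to all plaques except the scalp. Subjects were adolescents 12–17 y (≥10% BSA) and adults (≥20% BSA), with IGA ≥3. Plasma was sampled predose and 1, 2, 4, 8 and 24 h post-dose on Days 1 and 15, plus 7, 14 and 21 days after the last dose. Analysis was LC-MS/MS (LLOQ 0.100 ng/mL) with noncompartmental linear trapezoidal methods.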

[8] = oral 500 µg; cited from earlier work
[9] = cited from earlier work
[10] = at 22 °C; cited from earlier work
[11] = age 6–11 years (N = 1), predose concentration x 24
[12] = age 12–17 years (N = 3), predose plasma (Ctrough), mean (SD)
[13] = age ≥ 18 years (N = 241), predose plasma (Ctrough), mean (SD)
[14] = age 6–11 years (N = 1), predose plasma (Ctrough)
[15] = age 12–17 years (N = 5), predose plasma (Ctrough), mean (SD)
[16] = age ≥ 18 years (N = 244), predose plasma (Ctrough), mean (SD)
[17] = multiple dosing of oral roflumilast 500 µg

Week 8 extrapolated AUC24 [1, 11]: 103 ng·h/mL
Week 4 extrapolated AUC24, h*ng/mL ([1]; age 12–17 years (N = 3)): 202 (91.2) h*ng/mL
Week 8 extrapolated AUC24, h*ng/mL ([1]; age 12–17 years (N = 3)): 209 (132) h*ng/mL
Week 4 conc., ng/mL [1, 12]: 8.42 (3.80) ng/mL
Week 8 conc., ng/mL [1, 12]: 8.71 (5.49) ng/mL
Week 4 extrapolated AUC24, h*ng/mL ([1]; age ≥ 18 years (N = 241)): 288 (310) h*ng/mL
Week 8 extrapolated AUC24, h*ng/mL ([1]; age ≥ 18 years (N = 241)): 242 (290) h*ng/mL
Week 4 conc., ng/mL [1, 13]: 11.8 (12.9) ng/mL
Week 8 conc. [1, 13]: 9.86 ng/mL and 9.9 ng/mL
Week 4 extrapolated AUC24 [3, 11]: 576 ng·h/mL
Week 8 extrapolated AUC24 [3, 11]: 614 ng·h/mL
Week 4 conc. [3, 14]: 24.0 ng/mL
Week 8 conc. [3, 14]: 25.6 ng/mL
Week 4 extrapolated AUC24, h*ng/mL ([3]; age 12–17 years (N = 5)): 84.6 (58.4) h*ng/mL
Week 8 extrapolated AUC24, h*ng/mL ([3]; age 12–17 years (N = 5)): 161 (174) h*ng/mL
Week 4 conc., ng/mL [3, 15]: 3.53 (2.44) ng/mL
Week 8 conc., ng/mL [3, 15]: 6.72 (7.24) ng/mL
Week 4 extrapolated AUC24, h*ng/mL ([3]; age ≥ 18 years (N = 244)): 294 (338) h*ng/mL
Week 8 extrapolated AUC24, h*ng/mL ([3]; age ≥ 18 years (N = 244)): 249 (308) h*ng/mL
Week 4 conc., ng/mL [3, 16]: 12.2 (14.1) ng/mL
Week 8 conc. [3, 16]: 10.2 ng/mL
plasma concentration, mean (SD) ([4]; roflumilast cream 0.15% (n = 21)): 5.44 [4.95] ng/mL
plasma concentration, mean (SD) ([4]; roflumilast cream 0.5% (n = 20)): 6.52 [4.04] ng/mL
skin samples with measurable (quantifiable) level [5]: only one sample
skin samples with measurable (quantifiable) level ([5]; listed as Roflumilast N-oxide): only one skin sample
skin concentrations lower than circulating plasma concentrations ([5]; skin LLOQ of 0.2 ng/g, cream 0.15% and 0.5%): at least 30 fold
steady state achieved by [7]: ≤ 15 days
Tmax, h (min–max) ([7]; adolescents 12–17 years): 16.5 (1.0–24.0) h
Tmax, h (min–max) ([7]; adults ≥18 years): 12.9 (0–24) h
roflumilast N-oxide plasma concentrations relative to roflumilast concentrations ([7]; repeat daily topical roflumilast cream 0.3%, steady state): eightfold
Compound: O=C(Nc1c(Cl)c[n+]([O-])cc1Cl)c1ccc(OC(F)F)c(OCC2CC2)c1 [roflumilast N-oxide]
potency of N-oxide metabolite relative to roflumilast [2]: threefold less potent
systemic exposure of roflumilast N-oxide relative to roflumilast ([6]; intravenous administration of roflumilast): 7.4 times
peak plasma concentration (Cmax) [6, 17]: 21.7 ng/mL
systemic exposure of roflumilast N-oxide relative to roflumilast ([6]; oral administration of roflumilast): 12.4 times
elimination half-life [6]: 30 h

Week 8 extrapolated AUC24, h*ng/mL ([1]; age ≥ 18 years (N = 241)): 47.4 (58.3) h*ng/mL
Week 4 conc., ng/mL [1, 13]: 2.05 (2.83) ng/mL
concentration at 24 h ([4]; 0.15 % cream): 1.15 ng/mL
concentration at 28 days ([4]; 0.15 % cream): 1.03 ng/mL
concentration at 24 h ([4]; 0.5 % cream): 0.805 ng/mL
concentration at 28 days ([4]; 0.5 % cream): 1.15 ng/mL
skin samples with measurable (quantifiable) level [5]: All but one sample
Kp at 24 h ([5]; 0.15 % cream): 126
Kp at 24 h ([5]; 0.5 % cream): 61.8
concentration at 24 h ([5]; 0.15 % cream): 84 ng/mL
concentration at 28 days ([5]; 0.15 % cream): 120 ng/g
concentration at 24 h ([5]; 0.5 % cream): 51 ng/mL
concentration at 28 days ([5]; 0.5 % cream): 56.1 ng/g
steady state achieved by [7]: ≤ 15 days
peak-to-trough ratio (plasma) ([7]; steady state (Day 15), topical roflumilast cream 0.3%): 1.2
Compound: O=C(Nc1c(Cl)cncc1Cl)c1ccc(OC(F)F)c(OCC2CC2)c1 [roflumilast]
diarrhea (occurrence) [8]: 9.5%
nausea (occurrence) [8]: 4.7%
weight decreased (occurrence) [8]: 7.5%
logP [9]: 3.53
water solubility [10]: 0.52 to 0.56 µg/mL
oral bioavailability ([6]; 500 µg oral dose): approximately 79%
time to absorption / peak levels after oral dose ([6]; 500 µg oral dose): about 1.25 h
time to absorption / peak levels after oral dose ([6]; 500 µg oral dose, listed as Roflumilast): 1 h
Cmax in COPD patients higher than in healthy volunteers [6, 17]: about 6%
peak plasma concentration (Cmax) [6, 17]: 6.01 ng/mL
peak-to-trough ratio ([6]; oral administration): greater than 10
elimination half-life [6]: 17 to 30 h and 17 h
